The test system of series [1] is Bel7402/5-FU. As to the kind of experiment: Induction of apoptosis in human Bel7402/5-FU cells assessed as increase in irregular nuclear morphology incubated for 48 hrs by DAPI staining based fluorescence microscopic analysis. It is filed as functional, cell-based. In a few lines: (§1)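 Bel-7402/5-FU cells were seeded at 5 × 10⁵ per well and left 12 h, then exposed at three concentrations (1, 2, 5) for 48 h. Cells were washed three times in PBS and stained with DAPI for 10 min at room temperature. Nuclear morphology was scored by fluorescence microscopy.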

Series [2] has as its system Bel7402/5-FU. Put plainly: Induction of apoptosis in human Bel7402/5-FU cells assessed as increase in apoptotic bodies incubated for 48 hrs by DAPI staining based fluorescence microscopic analysis. It is filed as functional, cell-based. In a few lines: as §1
Series [3] concerns Bel7402/5-FU. As to the kind of experiment: Induction of apoptosis in human Bel7402/5-FU assessed as viable cells at 1 uM incubated for 48 hrs by annexinV-FITC/propidium iodide staining based flow cytometry (reference value: 96.9 to 97.1 %). (A flow cytometer gives signals particle by particle.)
The nature of series [4]: Therapeutic index, ratio of IC50 for mouse 3T3 cells to IC50 for human Bel7402 cells. Format: toxicity. As to conditions: mouse 3T3 cells versus human Bel7402 cells, read-out: TI.
Series [5] deals with Bel7402/5-FU. As to the kind of experiment: Induction of apoptosis in human Bel7402/5-FU assessed as necrotic cells at 2.5 uM incubated for 48 hrs by annexinV-FITC/propidium iodide staining based flow cytometry (reference value: 0.024 to 0.157 %).
The subject of series [6] is Bel7402/5-FU. As to the kind of experiment: Induction of apoptosis in human Bel7402/5-FU assessed as necrotic cells at 1 uM incubated for 48 hrs by annexinV-FITC/propidium iodide staining based flow cytometry (reference value: 0.024 to 0.157 %).
Series [7] has as its system Bel7402/5-FU. Put plainly: Induction of apoptosis in human Bel7402/5-FU assessed as late apoptotic cells at 2.5 uM incubated for 48 hrs by annexinV-FITC/propidium iodide staining based flow cytometry (reference value: 0.268 to 0.945 %).
In series [8] the test system is Bel7402/5-FU. Put plainly: Down regulation of ABCG2 expression in human Bel7402/5-FU cells incubated for 24 hrs by western blot analysis. Format: functional, cell-based. In a few lines:
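Bel-7402/5-FU cells were seeded at 5 × 10⁵ per well and left 12 h, then treated with four concentrations (0.5, 1, 2, 5) for 24 h. Cells were PBS-washed and lysed in RIPA on ice for 30 min, then denatured at 100 °C for 5 min. Lysates went through SDS-PAGE and PVDF transfer, 5% milk blocking for 1 h at room temperature, primary antibodies, and HRP secondary for 2 h at room temperature.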
For orientation: Immunoblotting shows a protein as a band on a membrane.

On to `C=C1C(=O)O[C@H]2[C@H]1CC/C(COC(=O)Cn1cc(F)c(=O)n(Cc3ccc(C(F)(F)F)cc3)c1=O)=C\CC[C@@]1(C)O[C@@H]21`, for which the Activity entry is “Dose-dependent effect” in the series on Bel7402/5-FU [1]; “Dose-dependent effect” in the series with Bel7402/5-FU [2]; 1.87% in the series with Bel7402/5-FU [5]; 1.9% in the series with Bel7402/5-FU [6]; 4.86% in the series with Bel7402/5-FU [7]; “Dose-dependent effect” with Bel7402/5-FU [8]. For the same molecule, in the series on Bel7402/5-FU [3], the viability (as a rule, a read-out of living cells in per cent, often relative to untreated cells) at 1 µM stood at 94.3%. The selectivity ratio in series [4] worked out at 2.3.
